UHRF1 binding: human UHRF1 methylated DNA binding inhibitors; Q96T88; UHRF1 binding to methylated oligo, TR-FRET; inhibition, % at 4.4 µM; 370,000 compounds, 0.75% hits; AID 687016; in the data active = inhibition above about 21%;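 also: UHRF1 SRA domain binding a hemimethylated CpG hairpin DNA probe; 0% = median of test compound wells and 100% = reference inhibitor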
Target sequence (Q96T88 whole entry, looked up, the tested form may be a part): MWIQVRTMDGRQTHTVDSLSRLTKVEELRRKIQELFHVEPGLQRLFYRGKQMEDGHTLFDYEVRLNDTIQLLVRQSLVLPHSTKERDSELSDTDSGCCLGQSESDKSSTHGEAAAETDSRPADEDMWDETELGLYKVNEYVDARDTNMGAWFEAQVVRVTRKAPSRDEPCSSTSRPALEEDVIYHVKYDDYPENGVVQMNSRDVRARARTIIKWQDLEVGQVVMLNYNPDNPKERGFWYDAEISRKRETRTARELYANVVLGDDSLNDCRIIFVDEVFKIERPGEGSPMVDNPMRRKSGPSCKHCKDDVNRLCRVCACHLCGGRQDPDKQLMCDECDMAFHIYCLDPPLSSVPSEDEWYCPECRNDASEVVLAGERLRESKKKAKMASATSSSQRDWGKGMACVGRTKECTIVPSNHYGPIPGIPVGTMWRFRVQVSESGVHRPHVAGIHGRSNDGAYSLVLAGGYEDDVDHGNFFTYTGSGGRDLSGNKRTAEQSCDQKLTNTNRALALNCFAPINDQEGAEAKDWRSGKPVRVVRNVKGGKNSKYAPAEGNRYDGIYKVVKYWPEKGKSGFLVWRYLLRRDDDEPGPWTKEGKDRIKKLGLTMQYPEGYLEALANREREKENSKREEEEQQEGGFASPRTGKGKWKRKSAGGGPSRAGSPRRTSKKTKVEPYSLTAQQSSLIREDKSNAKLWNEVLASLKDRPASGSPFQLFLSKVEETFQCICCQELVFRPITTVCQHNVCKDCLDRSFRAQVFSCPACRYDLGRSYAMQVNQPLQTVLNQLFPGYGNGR
TDP2 absorb: TDP2 (human) inhibition, absorbance primary screen | inhibition, % at 12.8 µM | recombinant TDP2, T5PNP hydrolysis, p-nitrophenol absorbance 415 nm | 370,000 compounds, 0.34% hits | AID 720702;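 active = inhibition above the mean of all tested compounds plus 3 SD, set per campaign, cut at about 25% in these data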;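 also: 0% = DMSO with enzyme and 100% = buffer with substrate but no TDP2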
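Read-out basis: percent inhibition. System: recombinant human TDP2. Buffer or medium: Mg2+-containing Tris-HCl buffer, pH 7.5. Repeats: single replicate. Timing: reaction 2 h, 37 °C. Benchmarks: high control without enzyme, low control DMSO plus TDP2. Probe or stimulus: 5 mM T5PNP. Doses: 12.8 µM only. Measured by: epi absorbance of p-nitrophenol freed from T5PNP by hydrolysis.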
PRMT1 FP inh: PRMT1 (human) inhibition, primary screen. AID 652257. recombinant PRMT1, activity-based probe fluorescence polarization. inhibition, % at 2.79 µM. Q99873. 370,000 compounds, 1.3% hits;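 active = inhibition above about 21% made by adding two undisclosed values, limit read from the data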
LEDGF integ inh: blocks HIV-1 LEDGF/p75-dependent DNA integration. TR-FRET IN-LEDGF/p75 DNA integration, Eu/Cy5. inhibition, % at 3.7 µM. 370,000 compounds, 0.64% hits;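 active = inhibition above the screen-wide mean plus 3 SD, cut at about 13% in these data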;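 also: signal is the Cy5 over europium emission ratio at 671 and 618 nm; 0% = plate median of compound wells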
MBD2 inh: blocks human MBD2 binding to methylated DNA; Q9UBB5; TR-FRET, MBD2 binding to methylated oligonucleotide; inhibition, % at 4.4 µM; 370,000 compounds, 0.31% hits; AID 686964; in the data active = inhibition above about 13%
SIAE primary: human SIAE inhibition, primary screen. Q9HAT2. inhibition, % at 9.66 µM. 370,000 compounds, 0.69% hits. SIAE FP-Rh probe binding, fluorescence polarization;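 active = inhibition above a cutoff: mean of compounds within the control limits plus 3 SD of those, cut at about 17% in these data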;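 also: 0% = plate median of compound wells and 100% = probe without SIAE protein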
TDP2 inh conf: confirmation of human TDP2 inhibitors; 1,100 compounds, 22% hits; shares compounds with TDP2 absorb; inhibition, % at 12.8 µM; recombinant human TDP2, absorbance read-out; in the data active = inhibition above about 25%;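 also: 0% = vehicle with enzyme and 100% = no enzyme buffer only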
IN multimer act: HIV-1 integrase multimerization activation, counter-screen; shares compounds with LEDGF integ inh; TR-FRET HIV-1 integrase multimerization, biochemical; activation, % at 7.7 µM; 2,000 compounds, 17% hits; in the data active = activation above about 8.9%
TR-FRET interf: optically interferes with TR-FRET readout in LEDGF counter-screen; shares compounds with LEDGF integ inh; TR-FRET optical interference counterscreen, HIV-1 IN multimerization; inhibition, % at 7.7 µM; 2,000 tested, under 10 active; AID 1053135;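 active = inhibition above the mean over all tested compounds plus 3 SD, which no compound reached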;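 also: 0% = integrase with antibodies and DMSO and 100% = antibodies without integrase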
IN-LEDGF confirm: LEDGF/p75-dependent HIV-1 integration inhibition, confirmation | TR-FRET LEDGF/p75-dependent HIV-1 integration, biochemical | 2,000 compounds, 36% hits | AID 1053136 | shares compounds with LEDGF integ inh | inhibition, % at 3.7 µM; in the data active = inhibition above about 14%
SIAE confirm: confirmation of human SIAE inhibitors; AID 1117263; inhibition, % at 9.66 µM; 2,300 compounds, 13% hits; SIAE FP-Rh activity-based probe, fluorescence polarization; shares compounds with SIAE primary;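 active = mean inhibition of the replicates above the hit cutoff set in the primary screen, cut at about 17% in these data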;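 also: 0% = SIAE with DMSO and probe and 100% = probe without SIAE; inhibitors lower polarization as more probe stays unbound to SIAE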
An asterisk follows results filed as active; / = no result shown. Sampled rows, rich in hits. Any-hit rate of the full collection: about 3.3%.

SMILES	UHRF1 binding	TDP2 absorb	PRMT1 FP inh	LEDGF integ inh	MBD2 inh	SIAE primary	TDP2 inh conf	IN multimer act	TR-FRET interf	IN-LEDGF confirm	SIAE confirm
O=C(CN1C(=O)/C(=C2\SC(=S)N(CCS(=O)(=O)O)C2=O)c2ccccc21)Nc1cccc(Br)c1	0	11	19	6	-1	-3	/	/	/	/	/
O=c1[nH][nH]c(=O)n1-c1ccccc1	-2	5	-1	1	3	20*	/	/	/	/	-2
COCCN=c1scc(-c2ccco2)n1/N=C/c1ccc(O)c(O)c1O	6	2	40*	45*	2	28*	/	16*	-57	53*	-4
COc1cc(C(=O)N2CCN(C3CCCCC3)CC2)cc(OC)c1OC	-3	25*	-3	-2	-2	18*	6	/	/	/	10
O=C1/C(=C\c2ccc(O)c(O)c2)C(c2ccccc2)=NN1c1ccccc1	16	26*	9	19*	-2	28*	6	24*	-118	29*	11
Cc1ccc(-n2c(Cc3cccs3)nnc2SCC(=O)Nc2ccc(OCc3ccccc3)cc2)cc1	-2	1	0	-2	2	-8	/	/	/	/	/
Cc1nc2c3ccccc3nc(NNC(=O)CCC(=O)N3CCC(C)CC3)n2n1	-2	29*	-1	2	2	23*	7	/	/	/	3
Cc1cccc(NC2=C(NCCO)C(=O)c3ccccc3C2=O)c1	-1	58*	1	20*	-15	13	2	4	-13	0	/
C[C@](N)(Cc1ccc(O)c(O)c1)C(=O)O	40*	5	15	60*	12	18*	/	7	-36	-4	7
COc1cc(CNc2ccc(O)cc2)cc(Br)c1OCc1ccccc1	5	36*	9	10	-8	26*	-5	/	/	/	5
CCc1nc(Nc2ccccc2)c2nnn(Cc3ccccc3)c2n1	-6	17	-2	0	3	-9	/	/	/	/	/
COc1ccc(CN2C(NC(=O)OCc3ccccc3)=NC3=CC(C)(C)n4c(=O)n(-c5ccccc5)c(=O)n4C32)c(OC)c1 (stereo not drawn)	-2	2	0	-2	0	3	/	/	/	/	/
CCCC(=Nc1ccc(N)cc1)C1=C(O)C(C(=O)OC)C(C)(C)CC1=O (stereo not drawn)	17	53*	16	54*	3	35*	12	21*	-75	5	10
CC(=O)Nc1ccc(S(=O)(=O)NC2=C(N3CCN(c4ccc(F)cc4)CC3)C(=O)c3ccccc3C2=O)cc1	-1	36*	0	5	-12	25*	30*	/	/	/	24*
CCN(CC)C(=O)c1cccc(-c2csc(C(O)c3ccc(F)cc3)n2)c1 (stereo not drawn)	2	0	1	-2	3	-1	/	/	/	/	/
CN(C)c1cccc(/C=C2\CC3(OC(=O)c4ccc(Cl)cc4)CCCN2C3)c1 (stereo not drawn)	3	-10	7	4	3	1	/	/	/	/	/
Nc1ccc2nn(-c3ccccc3)nc2c1	-1	27*	8	10	3	19*	13	/	/	/	6
COCCNC(=O)c1cccc(OC2CCN(Cc3ccc(C(=O)OC)cc3)CC2)c1	1	-13	-4	4	4	51*	/	/	/	/	1
Clc1ccc(-c2nc3ccc(Cl)cn3c2Cc2cccc(Cl)c2)cc1	-2	-4	2	3	-7	-16	/	/	/	/	/
N#Cc1ccccc1NCCCN1CCC(C(O)(c2ccccc2)c2ccccc2)CC1	-1	-8	-5	12	-4	-4	/	/	/	/	/
CCCCN(C(=O)c1ccccc1OCc1ccc(F)cc1)c1c(N)n(CCC)c(=O)[nH]c1=O	2	-4	4	-4	-1	-2	/	/	/	/	/
COc1ccccc1NC(=O)COC(=O)c1ccc([N+](=O)[O-])s1	2	32*	8	17*	5	-6	24	0	-2	44*	/
Cn1nc2c(c1C(=O)N1CCCC(C(=O)c3cc(F)ccc3F)C1)CCCC2 (stereo not drawn)	1	1	-1	0	2	3	/	/	/	/	/
C[C@@H]1ON(C)[C@H]2C[C@H]3c4cc(-c5cccc(Cl)c5)ccc4CCN3C[C@@H]12	0	3	-1	3	1	-7	/	/	/	/	/
C/C(=C/c1c[n+](Cc2ccc3c(c2)OCO3)c(N)[nH]1)Cn1[nH]c(=O)n(-c2ccccc2)c1=O	-2	-6	-4	-1	-5	2	/	/	/	/	/
SMILES	UHRF1 binding	TDP2 absorb	PRMT1 FP inh	LEDGF integ inh	MBD2 inh	SIAE primary	TDP2 inh conf	IN multimer act	TR-FRET interf	IN-LEDGF confirm	SIAE confirm
O=C(O)CCCNc1cc(N2CCN(C(=O)c3ccco3)CC2)c2noc3c2c1C(=O)c1ccccc1-3	-2	30*	19	4	-13	62*	27*	/	/	/	33*
Nn1c(SCc2cccc3ccccc23)nnc1-c1cc(-c2ccc(F)cc2)n[nH]1	-3	-2	-1	-1	2	-1	/	/	/	/	/
N#CCc1cnc2ccccc2n1	-1	28*	17	0	-8	18*	22	/	/	/	-2
CCCCCn1nnnc1C1(C)CCSCC(=O)N1Cc1ccco1 (stereo not drawn)	-1	-4	1	2	-4	0	/	/	/	/	/
CC(C)(C)c1ccc(S(=O)(=O)N2CCC(C(=O)NCCC3=CCCCC3)CC2)cc1	1	0	-1	3	1	-3	/	/	/	/	/
CCOC(=O)N1CCN(C2=C(NS(=O)(=O)c3ccc(C)cc3)C(=O)c3ccccc3C2=O)CC1	-6	42*	2	15*	-17	20*	32*	/	/	/	8
O=C1C(Nc2ccc(O)cc2)=C/C(=N/S(=O)(=O)c2cccs2)c2ccccc21	3	78*	13	55*	-11	21*	78*	7	-26	70*	5
COc1ccc(C(=O)CC(=O)c2ccc(C(C)(C)C)cc2)cc1	2	-4	4	-1	2	-1	/	/	/	/	/
COC(=O)[C@H]1C[C@@]2(C3C=CC=C3)c3ccccc3N[C@H]2N1	5	-5	3	-7	3	-3	/	/	/	/	/
